# Experimental data: ChEMBL document CHEMBL1126849, “Synthesis of A-ring fluorinated derivatives of (17 alpha,20E/Z)-[125I]iodovinylestradiols: effect on receptor binding and receptor-mediated target tissue uptake” (J Med Chem, 1993)
# Key:
# Rattus norvegicus [1] = assay: Biodistribution in kidney of immature female rat after 12 hour administration of 3 micro Ci (111 kBq) in the absence of 60 microg estradiol; assay type: ADME, organism-based; settings: in vivo
# How it was run: (§1)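 Immature female Long Evans rats (21–24 days, 45–70 g), unanesthetized in retention cages, given 3 µCi (111 kBq) 125I-labeled steroid i.v. via lateral tail vein. Vehicle was ethanol diluted in saline containing 1% Tween-80, giving 9% ethanol final. The blocking group received 60 µg unlabeled estradiol co-injected. Rats were killed under ether by axillary bleeding, and tissues were KCl-washed and gamma-counted. Data are %ID/g, mean ± SE, n=3–5.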
# Rattus norvegicus [2] = assay: Biodistribution in kidney of immature female rat after 1 hr administration of 3 micro Ci (111 kBq) in the absence of 60 microg estradiol; assay type: ADME, organism-based; settings: in vivo; how it was run: as §1
# Rattus norvegicus [3] = assay: Biodistribution in liver of immature female rat after 3 hour administration of 3 micro Ci (111 kBq) in the absence of 60 microg estradiol; assay type: ADME, organism-based; settings: in vivo; how it was run: as §1
# Rattus norvegicus [4] = assay: Biodistribution in liver of immature female rat after 5 hour administration of 3 micro Ci (111 kBq) in the absence of 60 microg estradiol; assay type: ADME, organism-based; settings: in vivo; how it was run: as §1
# Rattus norvegicus [5] = assay: Biodistribution in lungs of immature female rat after 12 hour administration of 3 micro Ci (111 kBq) in the absence of 60 microg estradiol; assay type: ADME, organism-based, Lung; settings: in vivo
# How it was run: (§2)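 Immature female Long Evans rats (21–24 days, 45–70 g), three to five per group, given 125I-labeled steroid (3 μCi, 111 kBq) by lateral tail vein without anesthesia. Vehicle: ethanol diluted in saline with 1% Tween-80, final ethanol 9%, 0.22 μm filtered. +E2 groups received 60 μg unlabeled estradiol co-injected. Killed under ether at set times; tissues KCl-washed, blotted, weighed, gamma counted; %ID/g, mean with SE.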
# Rattus norvegicus [6] = assay: Biodistribution in lungs of immature female rat after 1 hr administration of 3 micro Ci (111 kBq) in the presence of (+E2); assay type: ADME, organism-based, Lung; settings: in vivo; how it was run: as §1
# Rattus norvegicus [7] = assay: Biodistribution in lungs of immature female rat after 5 hour administration of 3 micro Ci (111 kBq) in the absence of 60 microg estradiol; assay type: ADME, organism-based, Lung; settings: in vivo; how it was run: as §2
# Rattus norvegicus [8] = assay: Biodistribution in fat of immature female rat after 12 hour administration of 3 micro Ci (111 kBq) in the absence of 60 microg estradiol; assay type: ADME, organism-based, Adipose tissue; settings: in vivo; how it was run: as §1
# Rattus norvegicus [9] = assay: Biodistribution in fat of immature female rat after 1 hr administration of 3 micro Ci (111 kBq) in the absence of 60 microg estradiol; assay type: ADME, organism-based, Adipose tissue; settings: in vivo; how it was run: as §1
# Rattus norvegicus [10] = assay: Biodistribution in fat of immature female rat after 1 hr administration of 3 micro Ci (111 kBq) in the presence of (+E2); assay type: ADME, organism-based, Adipose tissue; settings: in vivo; how it was run: as §1
# Rattus norvegicus [11] = assay: Biodistribution in fat of immature female rat after 3 hour administration of 3 micro Ci (111 kBq) in the absence of 60 microg estradiol; assay type: ADME, organism-based, Adipose tissue; settings: in vivo; how it was run: as §1
# Rattus norvegicus [12] = assay: Biodistribution in fat of immature female rat after 5 hour administration of 3 micro Ci (111 kBq) in the absence of 60 microg estradiol; assay type: ADME, organism-based, Adipose tissue; settings: in vivo; how it was run: as §1
# Rattus norvegicus [13] = assay: Biodistribution in muscle of immature female rat after 12 hour administration of 3 micro Ci (111 kBq) in the absence of 60 microg estradiol; assay type: ADME, organism-based, Muscle tissue; settings: in vivo; how it was run: as §2
# Rattus norvegicus [14] = assay: Biodistribution in muscle of immature female rat after 5 hour administration of 3 micro Ci (111 kBq) in the absence of 60 microg estradiol; assay type: ADME, organism-based, Muscle tissue; settings: in vivo; how it was run: as §2
# Rattus norvegicus [15] = assay: Biodistribution in spleen of immature female rat after 12 hour administration of 3 micro Ci (111 kBq) in the absence of 60 microg estradiol; assay type: ADME, organism-based; settings: in vivo; how it was run: as §2
# Rattus norvegicus [16] = assay: Biodistribution in spleen of immature female rat after 1 hr administration of 3 micro Ci (111 kBq) in the presence of (+E2); assay type: ADME, organism-based; settings: in vivo; how it was run: as §2
# Rattus norvegicus [17] = assay: Biodistribution in spleen of immature female rat after 3 hour administration of 3 micro Ci (111 kBq) in the absence of 60 microg estradiol; assay type: ADME, organism-based; settings: in vivo; how it was run: as §2
# Rattus norvegicus [18] = assay: Biodistribution in blood of immature female rat after 5 hour administration of 3 micro Ci (111 kBq) in the absence of 60 microg estradiol; assay type: ADME, organism-based; settings: in vivo; how it was run: as §1
# Rattus norvegicus [19] = assay: Biodistribution in kidney of immature female rat after 5 hour administration of 3 micro Ci (111 kBq) in the absence of 60 microg estradiol; assay type: ADME, organism-based; settings: in vivo; how it was run: as §1
# Rattus norvegicus [20] = assay: Biodistribution in uterus / spleen, muscle, lungs of immature female rat after 12 hour administration of 3 micro Ci (111 kBq) in the absence of 60 microg estradiol; assay type: ADME, organism-based; settings: in vivo
# How it was run: (§3)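 Immature female Long Evans rats (21–24 days, 45–70 g), 3–5 per group, unanesthetized in retention cages, given 3 μCi (111 kBq) 125I-labeled steroid by lateral tail vein. Vehicle: ethanol diluted with saline containing 1% Tween-80, final ethanol 9%. +E2 group co-injected 60 μg unlabeled estradiol (1 h only). Killed under ether; tissues KCl-washed, weighed, gamma-counted. Output: %ID/g (mean, SE) and uterus to blood or nontarget (muscle, spleen, lungs) ratios.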
# Rattus norvegicus [21] = assay: Biodistribution in uterus / spleen, muscle, lungs of immature female rat after 1 hr administration of 3 micro Ci (111 kBq) in the absence of 60 microg estradiol; assay type: ADME, organism-based; settings: in vivo
# How it was run: (§4)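 Same in vivo procedure: immature female Long Evans rats (21–24 days), three to five per group, 3 μCi (111 kBq) tracer i.v. via tail vein in 9% ethanol/saline/1% Tween-80, ± 60 μg estradiol co-injected at 1 h. Uterus %ID/g (gamma counting) divided by blood, or by nontarget organ (muscle, spleen, lungs), %ID/g to give ratios.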
# Rattus norvegicus [22] = assay: Biodistribution in uterus of immature female rat after 1 hr administration of 3 micro Ci (111 kBq) in the absence of 60 microg estradiol; assay type: ADME, organism-based; settings: in vivo; how it was run: as §3
# Rattus norvegicus [23] = assay: Biodistribution in uterus of immature female rat after 3 hour administration of 3 micro Ci (111 kBq) in the absence of 60 microg estradiol; assay type: ADME, organism-based; settings: in vivo; how it was run: as §3
# Rattus norvegicus [24] = assay: Biodistribution in thyroid of immature female rat after 5 hour administration of 3 micro Ci (111 kBq) in the absence of 60 microg estradiol; assay type: ADME, organism-based, Thyroid gland; settings: in vivo; how it was run: as §2
# Rattus norvegicus [25] = assay: Biodistribution in uterus / blood of immature female rat after 1 hr administration of 3 micro Ci (111 kBq) in the absence of 60 microg estradiol; assay type: ADME, organism-based; settings: in vivo; how it was run: as §4
# Rattus norvegicus [26] = assay: Biodistribution in uterus / blood of immature female rat after 1 hr administration of 3 micro Ci (111 kBq) in the presence of (+E2); assay type: ADME, organism-based; settings: in vivo; how it was run: as §4
# Rattus norvegicus [27] = assay: Biodistribution in uterus / blood of immature female rat after 3 hour administration of 3 micro Ci (111 kBq) in the absence of 60 microg estradiol; assay type: ADME, organism-based; settings: in vivo; how it was run: as §4
# Rattus norvegicus [28] = assay: Biodistribution in uterus / blood of immature female rat after 5 hour administration of 3 micro Ci (111 kBq) in the absence of 60 microg estradiol; assay type: ADME, organism-based; settings: in vivo; how it was run: as §4
# [29] = target: Estrogen receptor (Mus musculus) (UniProt O08537+P19785); assay: Relative binding affinity (RBA) against murine cytoplasmic estrogen receptor incubated at 0-4 degree Celsius for 18 hours; assay type: protein assay
# How it was run: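 Competitive binding on murine uterine cytoplasmic extract with 20 nM [3H]estradiol and competitor steroids at 2 nM–20 μM, incubated 18 h at 0–4 °C. RBA = 100 × ratio of […] concentration giving 50% competition for specific binding. Mean of three experiments with SD.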
# Rattus norvegicus [30] = assay: Biodistribution in liver of immature female rat after 1 hr administration of 3 micro Ci (111 kBq) in the presence of (+E2); assay type: ADME, organism-based; settings: in vivo; how it was run: as §1
# Sequence of Estrogen receptor (Mus musculus) (O08537 whole entry, looked up): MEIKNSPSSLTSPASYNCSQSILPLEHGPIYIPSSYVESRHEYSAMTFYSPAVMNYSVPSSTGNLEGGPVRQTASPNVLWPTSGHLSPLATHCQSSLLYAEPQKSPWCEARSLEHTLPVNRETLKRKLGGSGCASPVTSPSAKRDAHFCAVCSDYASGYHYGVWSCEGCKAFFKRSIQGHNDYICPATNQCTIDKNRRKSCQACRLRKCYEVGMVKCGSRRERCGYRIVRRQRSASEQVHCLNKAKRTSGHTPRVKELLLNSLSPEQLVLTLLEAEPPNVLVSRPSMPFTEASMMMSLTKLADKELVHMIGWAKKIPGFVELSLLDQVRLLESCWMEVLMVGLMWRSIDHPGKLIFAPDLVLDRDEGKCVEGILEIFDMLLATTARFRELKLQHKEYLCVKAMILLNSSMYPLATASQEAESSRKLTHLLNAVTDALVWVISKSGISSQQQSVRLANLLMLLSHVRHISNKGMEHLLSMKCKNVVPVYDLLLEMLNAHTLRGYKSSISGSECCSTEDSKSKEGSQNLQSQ
# Sequence of Estrogen receptor (Mus musculus) (P19785 whole entry, looked up): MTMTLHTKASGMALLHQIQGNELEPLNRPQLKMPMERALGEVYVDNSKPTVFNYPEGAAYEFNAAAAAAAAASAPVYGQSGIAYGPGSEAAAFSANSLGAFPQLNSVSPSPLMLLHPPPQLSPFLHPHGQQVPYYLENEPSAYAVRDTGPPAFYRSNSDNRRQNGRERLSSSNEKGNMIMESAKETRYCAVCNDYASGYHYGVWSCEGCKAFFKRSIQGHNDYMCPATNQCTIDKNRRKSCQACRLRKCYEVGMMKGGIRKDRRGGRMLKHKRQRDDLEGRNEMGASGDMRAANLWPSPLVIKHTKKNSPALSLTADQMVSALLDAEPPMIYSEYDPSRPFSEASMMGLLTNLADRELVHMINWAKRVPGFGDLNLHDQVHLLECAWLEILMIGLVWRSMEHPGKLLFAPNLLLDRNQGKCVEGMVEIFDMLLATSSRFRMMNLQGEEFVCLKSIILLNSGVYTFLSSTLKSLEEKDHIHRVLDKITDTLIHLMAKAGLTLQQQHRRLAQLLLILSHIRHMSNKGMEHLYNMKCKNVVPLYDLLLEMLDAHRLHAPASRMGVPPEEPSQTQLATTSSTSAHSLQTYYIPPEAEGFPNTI
compound,measurement,setting,value
CO[C@H]1C[C@@]2(C)[C@@H](CC[C@@]2(O)/C=C/I)[C@@H]2CCc3cc(O)c(F)cc3[C@H]21,ID/g,Rattus norvegicus [1],0.15%
same,ID/g,Rattus norvegicus [2],1.44%
same,ID/g,Rattus norvegicus [3],3.56%
same,ID/g,Rattus norvegicus [4],3.11%
same,ID/g,Rattus norvegicus [5],0.13%
same,ID/g,Rattus norvegicus [6],1.22%
same,ID/g,Rattus norvegicus [7],0.51%
same,ID/g,Rattus norvegicus [8],0.45%
same,ID/g,Rattus norvegicus [9],3.34%
same,ID/g,Rattus norvegicus [10],4.31%
same,ID/g,Rattus norvegicus [11],1.82%
same,ID/g,Rattus norvegicus [12],1.57%
same,ID/g,Rattus norvegicus [13],0.07%
same,ID/g,Rattus norvegicus [14],0.45%
same,ID/g,Rattus norvegicus [15],0.18%
same,ID/g,Rattus norvegicus [16],1.04%
same,ID/g,Rattus norvegicus [17],0.8%
same,ID/g,Rattus norvegicus [18],0.32%
same,ID/g,Rattus norvegicus [19],1.52%
same,uterus to nontarget tissue ratio,Rattus norvegicus [20],6.75%
same,uterus-to-nontarget tissue uptake ratio,Rattus norvegicus [21],4.78%
same,ID/g,Rattus norvegicus [22],4.41%
same,ID/g,Rattus norvegicus [23],3.23%
same,ID/g,Rattus norvegicus [24],412%
same,uterus-to-blood ratio of %ID/g,Rattus norvegicus [25],9.82%
same,uterus/blood %ID/g ratio,Rattus norvegicus [26],1.6%
same,uterus to blood %ID/g ratio (unitless),Rattus norvegicus [27],8.28%
same,uterus to blood ratio,Rattus norvegicus [28],12.41%
same,RBA,[29],13.5
CO[C@H]1C[C@@]2(C)[C@@H](CC[C@@]2(O)/C=C\I)[C@@H]2CCc3cc(O)c(F)cc3[C@H]21,RBA,[29],27.9
CO[C@H]1C[C@@]2(C)[C@@H](CC[C@@]2(O)/C=C/I)[C@@H]2CCc3c(ccc(O)c3F)[C@H]21,RBA,[29],27.7
C[C@]12CC[C@@H]3c4cc(F)c(O)cc4CC[C@H]3[C@@H]1CC[C@@]2(O)/C=C/I,ID/g,Rattus norvegicus [30],3.86%
same,ID/g,Rattus norvegicus [1],0.06%
same,ID/g,Rattus norvegicus [2],0.87%
same,ID/g,Rattus norvegicus [4],2.12%
same,ID/g,Rattus norvegicus [5],0.1%
same,ID/g,Rattus norvegicus [6],0.93%
same,ID/g,Rattus norvegicus [7],0.54%
same,ID/g,Rattus norvegicus [8],0.41%
same,ID/g,Rattus norvegicus [9],3.45%
same,ID/g,Rattus norvegicus [10],2.93%
same,ID/g,Rattus norvegicus [11],3.17%
same,ID/g,Rattus norvegicus [12],2.39%
same,ID/g,Rattus norvegicus [13],0.03%
same,ID/g,Rattus norvegicus [14],0.28%
same,ID/g,Rattus norvegicus [15],0.05%
same,ID/g,Rattus norvegicus [16],0.56%
same,ID/g,Rattus norvegicus [17],0.32%
same,ID/g,Rattus norvegicus [18],0.29%
same,ID/g,Rattus norvegicus [19],0.25%
same,ID/g,Rattus norvegicus [22],1%
same,ID/g,Rattus norvegicus [23],0.53%
same,ID/g,Rattus norvegicus [24],43.46%
same,uterus-to-blood ratio of %ID/g,Rattus norvegicus [25],2.21%
same,uterus/blood %ID/g ratio,Rattus norvegicus [26],1.09%
same,uterus to blood %ID/g ratio (unitless),Rattus norvegicus [27],1.4%
same,uterus to blood ratio,Rattus norvegicus [28],1.15%
same,RBA,[29],6.2
